Results collected from several papers.
Target: Muscle, skeletal receptor tyrosine-protein kinase (MUSK, Homo sapiens, UniProt O15146)
Residues used in one study (O15146 24-869): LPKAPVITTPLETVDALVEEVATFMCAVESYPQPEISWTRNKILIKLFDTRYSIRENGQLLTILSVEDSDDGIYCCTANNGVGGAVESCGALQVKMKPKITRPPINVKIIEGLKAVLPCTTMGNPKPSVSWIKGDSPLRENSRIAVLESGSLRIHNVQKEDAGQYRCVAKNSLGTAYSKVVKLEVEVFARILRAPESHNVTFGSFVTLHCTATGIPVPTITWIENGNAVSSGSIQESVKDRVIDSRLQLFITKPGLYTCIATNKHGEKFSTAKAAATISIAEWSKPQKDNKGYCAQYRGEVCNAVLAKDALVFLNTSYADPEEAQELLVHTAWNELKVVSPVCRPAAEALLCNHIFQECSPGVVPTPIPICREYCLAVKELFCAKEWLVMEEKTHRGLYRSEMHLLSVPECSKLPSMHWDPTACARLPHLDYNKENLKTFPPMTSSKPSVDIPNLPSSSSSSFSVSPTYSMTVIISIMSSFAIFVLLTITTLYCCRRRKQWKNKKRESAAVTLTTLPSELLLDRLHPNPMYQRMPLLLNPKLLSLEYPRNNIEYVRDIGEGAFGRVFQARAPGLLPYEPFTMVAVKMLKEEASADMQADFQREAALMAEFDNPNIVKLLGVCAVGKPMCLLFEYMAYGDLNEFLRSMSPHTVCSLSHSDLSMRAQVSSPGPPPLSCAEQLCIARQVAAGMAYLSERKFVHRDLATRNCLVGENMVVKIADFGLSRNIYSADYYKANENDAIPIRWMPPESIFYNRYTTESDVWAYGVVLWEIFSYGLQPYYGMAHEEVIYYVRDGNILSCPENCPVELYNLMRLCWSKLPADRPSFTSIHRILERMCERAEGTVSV

| SMILES | observed | mode | method | tested at | quantity | result |
| --- | --- | --- | --- | --- | --- | --- |
| CCCOc1ccc(OC)c(F)c1C(=O)c1ccc(C(=O)N[C@@H]2CNC[C@H]2NC(=O)c2ccc3[nH]ncc3c2)cc1 | enzyme activity | inhibitor |  | 0.75 µM | remaining activity | 13% |
| Cc1ccc(Nc2nccc(N(C)c3ccc4c(C)n(C)nc4c3)n2)cc1S(N)(=O)=O | enzyme activity | inhibitor |  | 10 µM | inhibition | 97% |
| CC(=O)Nc1c(C(C)=O)c(=O)n(C)c2nc(-c3ccc(Cl)cc3Cl)c(-c3ccc(Cl)cc3)cc12 | cell-free assay |  | competition with immobilised ligand | 1 µM | remaining binding | 100% |
| CNC(=O)c1cc(Oc2ccc(NC(=O)Nc3ccc(Cl)c(C(F)(F)F)c3)cc2)ccn1 | enzyme activity | inhibitor |  | 10 µM | inhibition | 100% |
| COc1cc2c(N3CCN(C(=O)Nc4ccc(OC(C)C)cc4)CC3)ncnc2cc1OCCCN1CCCCC1 | cell-free assay |  |  | 0.5 µM | remaining signal | 99.6% |
| O=C(NCCCC1CCCCC1)c1ccc(CNC(=O)c2cnn(-c3ccccc3)c2C(F)(F)F)cc1 | cell-free assay |  | competition with immobilised ligand | 0.1 µM | remaining binding | 100% |
| O=C(Nc1cnn(-c2csc(C(=O)NC3COC3)c2)c1)Nc1c(F)cccc1Cl | enzyme activity | inhibitor |  | 5 µM | remaining activity | 86.8% |
| Cc1cc(NC(=O)c2cccc3cc(-c4cccc5[nH]nc(N)c45)ccc23)ccc1F | enzyme activity | inhibitor |  | 0.1 µM | activity vs control | 99% |
| CN(C)C(=O)Cn1cc(-c2nc(C3(c4ccc(-c5cnc(N)nc5)cc4)CC3)no2)cn1 | cell-free assay |  | competition with immobilised ligand | 1 µM | remaining binding | 100% |
| Cc1sc(C(=O)NC2COC2)cc1-n1cc(NC(=O)Nc2c(F)cccc2Cl)cn1 | enzyme activity | inhibitor |  | 10 µM | remaining activity | 103% |
| CC(C)(C)c1nc(-c2cccc(NS(=O)(=O)c3c(F)cccc3F)c2F)c(-c2ccnc(N)n2)s1 | enzyme activity | inhibitor | radiometric | 1 µM | remaining activity | 113% |
| CN1CC(Oc2cnc(C#N)cc2-c2ccn3nc(NC(=O)C4CC4)cc3c2)C1 | enzyme activity | inhibitor |  | 1 µM | inhibition | 6% |
| O=C(Nc1cccnn1)N1CC(C/C=C/c2cncc(Oc3ccc(C(F)(F)F)cn3)n2)C1 | cell-free assay |  | competition with immobilised ligand | 1 µM | remaining binding | 97% |
| COc1cc(C)c(Sc2cnc(NC(=O)c3ccc(N4CCN(CCCCCCCNC(=O)COc5cccc6c5C(=O)N(C5CCC(=O)NC5=O)C6=O)CC4)cc3)s2)cc1C(=O)N1CCN(C(C)=O)CC1 (stereo not drawn) | cell-free assay |  |  | 1 µM | inhibition | > 90% |
| CCN(CC)c1ccc(C2=NNC(=O)CC2C)cc1[N+](=O)[O-] (stereo not drawn) | enzyme activity | inhibitor |  | 10 µM | remaining activity | 85% |
| COc1cc2ncnc(Nc3ccc(Oc4ccccc4)cc3C)c2cc1OC | enzyme activity | inhibitor |  | 1 µM | inhibition | 4% |
| NS(=O)(=O)c1cc(NC(=O)Cc2ccccc2)ccc1Oc1cccc(Cl)c1 | cell-free assay |  | competition with immobilised ligand | 1 µM | remaining binding | 100% |
| Oc1cccc(-c2nc(N3CCOCC3)c3oc4ncccc4c3n2)c1 | cell-free assay |  |  | 0.5 µM | remaining signal | 87.8% |
| O=C(O)[C@@H]1[C@@H](Cn2nnc3ccccc3c2=O)CC[C@H]1C(=O)c1ccc(OCCC2CCOCC2)cc1 | cell-free assay |  | competition with immobilised ligand | 1 µM | remaining binding | 100% |
| CCN(CC)CCNC(=O)c1c(C)[nH]c(/C=C2\C(=O)Nc3ccc(F)cc32)c1C | enzyme activity | inhibitor |  | 0.3 µM | inhibition | 98% |
| CC(=O)N1CCC(c2ccc(C(=O)NC(=N)N)cc2C(F)(F)F)CC1 | cell-free assay |  | competition with immobilised ligand | 1 µM | remaining binding | 100% |
| Cc1ccc(C(=O)NCc2ccsc2)cc1C#Cc1cn(C(C)C)c2ncnc(N)c12 | enzyme activity | inhibitor |  | 1 µM | activity vs control | 73% |
| CCC(=N\O)/C(C)=C/c1ccc(F)cc1 | cell-free assay |  | competition with immobilised ligand | 1 µM | remaining binding | 90% |
| CNC(=O)c1cc2c(Oc3ccc(NC(=O)C4(C(=O)Nc5ccc(F)cc5)CC4)cc3)ccnc2cc1OC | enzyme activity | inhibitor | radiometric | 1 µM | inhibition | 70% |
